Active and inactive are the calls of the source. No cut-off for these calls is given here.
Key:
[1] = test system: A549; assay: Antiproliferative activity against human A549 cells after 72 hrs by MTT assay; assay type: functional, cell-based; details: A549, 72 h
Summary of the method: (§1)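 Cell growth inhibition was read by MTT assay, and IC50 values were reported.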

[2] = test system: HCT-116; assay: Antiproliferative activity against human HCT116 cells after 72 hrs by MTT assay; assay type: functional, cell-based; details: HCT-116, 72 h; summary of the method: as §1
[3] = test system: MDA-MB-231; assay: Antiproliferative activity against human MDA-MB-231 cells after 72 hrs by MTT assay; assay type: functional, cell-based; details: MDA-MB-231, 72 h; summary of the method: as §1
[4] = test system: SK-HEP1; assay: Antiproliferative activity against human SKHEP1 cells after 72 hrs by MTT assay; assay type: functional, cell-based; details: SK-HEP1, 72 h; summary of the method: as §1
[5] = test system: U2OS; assay: Antiproliferative activity against human U2OS cells after 72 hrs by MTT assay; assay type: functional, cell-based; summary of the method: as §1
[6] = test system: SAOS-2; assay: Antiproliferative activity against human Saos2 cells after 72 hrs by MTT assay; assay type: functional, cell-based; details: SAOS-2, 72 h; summary of the method: as §1
[7] = test system: WI-38; assay: Cytotoxicity against human W138 cells after 72 hrs by MTT assay; assay type: cell-based; details: WI-38, 72 h; summary of the method: as §1
[8] = test system: HCT-116; assay: Induction of reactive oxygen species generation in human HCT116 cells at 10 uM after 1 hr by DCFH-DA dye-based fluorescence microscopic analysis; assay type: functional, cell-based
Summary of the method: (§2)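 ROS was imaged by fluorescence microscopy in HCT-116 and Saos-2 cells after 1 h treatment at 10 μM. DMSO-treated cells served as the control.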

[9] = test system: SAOS-2; assay: Induction of apoptosis in human Saos2 cells at 1 uM after 24 hrs by annexin V-FITC/propidium iodide staining-based flow cytometric method; assay type: functional
Summary of the method: (§3)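 Apoptosis was scored by fluorescence-activated cell sorting after 24 h treatment of HCT-116 and Saos-2 cells, with DMSO controls. Cell morphology was also examined. The percentage of apoptotic cells was reported at 1 and 5 μM.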

[10] = test system: SAOS-2; assay: Induction of apoptosis in human Saos2 cells at 5 uM after 24 hrs by annexin V-FITC/propidium iodide staining-based flow cytometric method; assay type: functional; summary of the method: as §3
[11] = test system: HCT-116; assay: Cell cycle arrest in human HCT116 cells assessed as accumulation at S phase 1 to 5 uM after 24 hrs by propidium iodide staining based flow cytometric method; assay type: functional
[12] = test system: SAOS-2; assay: Cell cycle arrest in human Saos2 cells assessed as accumulation at G2/M phase at 1 to 5 uM after 24 hrs by propidium iodide staining based flow cytometric method; assay type: functional
[13] = test system: SAOS-2; assay: Cell cycle arrest in human Saos2 cells assessed as accumulation at S phase at 1 to 5 uM after 24 hrs by propidium iodide staining based flow cytometric method; assay type: functional
[14] = test system: HCT-116; assay: Induction of apoptosis in human HCT116 cells after 24 hrs by annexin V-FITC/propidium iodide staining-based flow cytometric method; assay type: functional, cell-based; summary of the method: as §3
[15] = test system: SAOS-2; assay: Induction of apoptosis in human Saos2 cells after 24 hrs by annexin V-FITC/propidium iodide staining-based flow cytometric method; assay type: functional, cell-based; summary of the method: as §3
[16] = test system: HCT-116; assay: Cell cycle arrest in human HCT116 cells assessed as accumulation at G0/G1 phase at 1 to 5 uM after 24 hrs by propidium iodide staining based flow cytometric method; assay type: functional
[17] = test system: HCT-116; assay: Cell cycle arrest in human HCT116 cells accumulation at G0/G1 phase at 1 to 5 uM after 24 hrs by propidium iodide staining based flow cytometric method
[18] = test system: SAOS-2; assay: Induction of reactive oxygen species generation in human Saos2 cells at 10 uM after 1 hr by DCFH-DA dye-based fluorescence microscopic analysis relative to control; assay type: functional; summary of the method: as §2
[19] = test system: HCT-116; assay: Induction of reactive oxygen species generation in human HCT116 cells at 1 to 10 uM by DCFH-DA dye-based fluorescence microscopic analysis; assay type: functional, cell-based; details: TDE = time-dependent effect
Summary of the method: (§4)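 Cellular ROS was imaged by fluorescence microscopy in HCT-116 and Saos-2 cells. Cells were treated at 1, 5 and 10 μM for 1 h and 3 h, with a DMSO control.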

[20] = test system: SAOS-2; assay: Induction of reactive oxygen species generation in human Saos2 cells at 1 to 5 uM after 1 to 3 hrs by DCFH-DA dye-based fluorescence microscopic analysis; assay type: functional, cell-based; summary of the method: as §4
[21] = test system: SAOS-2; assay: Induction of reactive oxygen species generation in human Saos2 cells at 1 to 10 uM DCFH-DA dye-based fluorescence microscopic analysis; assay type: functional, cell-based; details: TDE = time-dependent effect; summary of the method: as §4
[22] = test system: HCT-116; assay: Induction of apoptosis in human HCT116 cells at 1 uM after 24 hrs by annexin V-FITC/propidium iodide staining-based flow cytometric method; assay type: functional; summary of the method: as §3
[23] = test system: HCT-116; assay: Induction of apoptosis in human HCT116 cells at 5 uM after 24 hrs by annexin V-FITC/propidium iodide staining-based flow cytometric method; assay type: functional; summary of the method: as §3
[24] = test system: HCT-116; assay: Cell cycle arrest in human HCT116 cells assessed as accumulation at G0/G1 phase after 24 hrs by propidium iodide staining based flow cytometric method; assay type: functional
[25] = test system: HCT-116; assay: Induction of reactive oxygen species generation in human HCT116 cells at 1 to 5 uM after 1 to 3 hrs by DCFH-DA dye-based fluorescence microscopic analysis; assay type: functional, cell-based; summary of the method: as §4

Row | Structure (SMILES) | IC50 [1] [µM] | IC50 [2] [µM] | IC50 [3] [µM] | IC50 [4] [µM] | IC50 [5] [µM] | IC50 [6] [µM] | IC50 [7] [µM] | Activity [8] | other results
1 | O=C1C(Cl)=CCCN1C(=O)c1ccncc1 | > 100 | > 100 | > 100 | > 100 | > 100 | 89.9 | > 100 | – | –
2 | O=C(/C=C/c1ccco1)N1CCC=C(Cl)C1=O | 8.3 | 4.49 | 5.52 | 1.27 | 1.47 | 0.28 | > 100 | – | –
3 | O=C1C(Cl)=CCCN1C(=O)C1CC1c1ccccc1 (stereo unspecified) | 85.1 | 64.5 | 65.1 | 72.9 | 68.3 | 23.5 | > 100 | – | –
4 | O=C1C(Cl)=CCCN1C(=O)c1ccco1 | 18.6 | 5.89 | 19.2 | 13.6 | 8.6 | 3.86 | > 100 | – | –
5 | COc1cc(/C=C/C(=O)N2CCC=CC2=O)cc(OC)c1OC [PIPLARTINE] | 6.84 | 7.34 | 10.6 | 13.3 | 9.49 | 7.31 | > 100 | Active | Activity [9]: 26%; Activity [10]: 33%; Activity [11]: Active; Activity [12]: inactive; Activity [13]: inactive; Activity [14]: Dose-dependent effect; Activity [15]: Dose-dependent effect; Activity [16]: Active; Activity [17]: Active
6 | O=C(/C=C/C(=O)N1CCC=C(Cl)C1=O)N1CCC=C(Cl)C1=O | 8.6 | 4.2 | 5.04 | 3.96 | 7.29 | 0.82 | 89.5 | – | –
7 | O=C1C(Cl)=CCCN1C(=O)c1cnc2ccccc2c1 | 10.6 | 10.2 | 8.68 | 3.52 | 6.63 | 2.96 | > 100 | – | –
8 | O=C(/C=C/c1ccoc1)N1CCC=C(Cl)C1=O | 11 | 4.37 | 4.97 | 2.78 | 2.26 | 1.15 | > 100 | – | –
9 | O=C1C(Cl)=CCCN1C(=O)c1cccnc1 | 8.64 | 3.84 | 4.83 | 4.83 | 5.67 | 2.55 | 31 | – | –
10 | O=C1C(Br)=CCCN1C(=O)c1cnc2ccccc2c1 | > 100 | > 100 | > 100 | 75.2 | 97.5 | 26.7 | > 100 | – | –
11 | O=C(C#Cc1ccccc1)N1CCC=C(Cl)C1=O | 7.93 | 0.92 | 1.73 | 1.19 | 1.12 | 0.42 | > 100 | inactive | fold change (FC) [18]: 2
12 | O=C(/C=C/c1cccnc1)N1CCC=C(Cl)C1=O | 2.97 | 2.36 | 2.97 | 1.9 | 1.67 | 0.53 | 47 | Active | fold change (FC) [18]: 2
13 | O=C(/C=C/c1ccccc1)N1CCC=C(Cl)C1=O | 4.12 | 1.67 | 1.67 | 0.71 | 1.17 | 0.011 | 84.6 | Active | fold change (FC) [18]: 2; Activity [19]: Tde; Activity [20]: Active; Activity [21]: Tde; Activity [22]: 16%; Activity [23]: 17%; Activity [9]: 12.7%; Activity [10]: 21.5%; Activity [24]: Dose-dependent effect; Activity [11]: Active; Activity [12]: inactive; Activity [13]: inactive; Activity [25]: Active; Activity [14]: Dose-dependent effect; Activity [15]: Dose-dependent effect
